# Data reported in PMC7194111 (Virology, 2020).
# Like-named read-outs stand apart in the source and are kept apart here.
# Key:
# Cytotoxicity measurement [1] = assay type: cell-based; details: African green monkey, Vero cells
# Procedure, shortened: (§1)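 Cells seeded at 6 × 10^3/well and exposed to a range of test compound concentrations (DMSO stock diluted in medium) for 48 h; controls received equal-volume DMSO. 10% CCK8 reagent added for 1 h, then absorbance read at 450 nm. CC50 taken as the concentration lowering viability by 50%.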
# Cytotoxicity measurement [2] = assay type: cell-based; details: human, A549 cells
# Procedure, shortened: as §1
# Cytotoxicity measurement [3] = assay type: cell-based; details: human, Huh7 cells
# Procedure, shortened: as §1
# ZIKV [4] = experiment: Anti-ZIKV assay; assay type: cell-based, Zika virus; details: for EC50: Zika virus
# Procedure, shortened: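 Cells seeded at 2 × 10^5/well and pretreated 2 h with serial dilutions of test compound (DMSO stock diluted in medium). Infected with ZIKV (Asian strain KU963796) at MOI 0.1 for 2 h, then incubated to 48 hpi at 37 °C, 5% CO2 in DMEM. Cellular vRNA measured by SYBR Green qRT-PCR using the 2^-ΔΔCT method normalized to GAPDH. EC50 is the concentration reducing viral yield by 50%.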
# ZIKV [5] = experiment: Plaque forming assay; assay type: cell-based, Zika virus
# Procedure, shortened: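 Supernatants from ZIKV-infected, compound-treated cultures were put on overnight Vero monolayers (2 × 10^5 cells/well) for 2 h at 37 °C. Inoculum replaced with plaque medium containing 1% methylcellulose. After 7 days, cells fixed and stained with 4% formaldehyde and 0.5% crystal violet.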
# ZIKV [6] = experiment: Viral protein by western blotting and immunofluorescence in Vero cells; assay type: cell-based, Zika virus
# Procedure, shortened: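 Vero cells infected with ZIKV at MOI 0.1 and treated with test compound or DMSO. At 48 hpi: fixed in 4% paraformaldehyde (15 min), permeabilized with 0.2% Triton X-100 (5 min), blocked in 5% BSA (30 min). Stained overnight at 4 °C with pan-flavivirus envelope mAb 4G2, then fluorescent secondary for 30 min at RT. Nuclei stained with DAPI; imaged by confocal microscopy.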
# ZIKV [7] = experiment: Time-of-addition assay; assay type: cell-based, Zika virus; details: 1 μM, added between -2 and 10 hpi, Vero cells, read at 48 hpi
# ZIKV [8] = experiment: Time-of-removal assay; assay type: cell-based, Zika virus
# Procedure, shortened: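 ZIKV-infected Vero cells received 1 μM test compound or DMSO at 6 hpi, with vRNA sampled every 3 h up to 24 hpi. Alternatively, treatment started at 24 hpi, with sampling every 6 h for a further 12 h. vRNA by SYBR Green qRT-PCR normalized to GAPDH. E and NS5 protein by western blot of cell lysates (SDS-PAGE, PVDF, overnight primary antibody at 4 °C, ECL), with GAPDH detected.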
# ZIKV [9] = experiment: ZIKV strand specific RNA by qRT-PCR; assay type: cell-based; details: Zika virus, Vero
# ZIKV NS5 RdRp = ZIKV NS5 RdRp (Zika virus, UniProt A0A024B7W1); experiment: In vitro RNA polymerase assay; assay type: biochemical; details: recombinant ZIKV NS5, serial dilutions
# Chain of ZIKV NS5 RdRp (A0A024B7W1 2521-3423 limits assumed): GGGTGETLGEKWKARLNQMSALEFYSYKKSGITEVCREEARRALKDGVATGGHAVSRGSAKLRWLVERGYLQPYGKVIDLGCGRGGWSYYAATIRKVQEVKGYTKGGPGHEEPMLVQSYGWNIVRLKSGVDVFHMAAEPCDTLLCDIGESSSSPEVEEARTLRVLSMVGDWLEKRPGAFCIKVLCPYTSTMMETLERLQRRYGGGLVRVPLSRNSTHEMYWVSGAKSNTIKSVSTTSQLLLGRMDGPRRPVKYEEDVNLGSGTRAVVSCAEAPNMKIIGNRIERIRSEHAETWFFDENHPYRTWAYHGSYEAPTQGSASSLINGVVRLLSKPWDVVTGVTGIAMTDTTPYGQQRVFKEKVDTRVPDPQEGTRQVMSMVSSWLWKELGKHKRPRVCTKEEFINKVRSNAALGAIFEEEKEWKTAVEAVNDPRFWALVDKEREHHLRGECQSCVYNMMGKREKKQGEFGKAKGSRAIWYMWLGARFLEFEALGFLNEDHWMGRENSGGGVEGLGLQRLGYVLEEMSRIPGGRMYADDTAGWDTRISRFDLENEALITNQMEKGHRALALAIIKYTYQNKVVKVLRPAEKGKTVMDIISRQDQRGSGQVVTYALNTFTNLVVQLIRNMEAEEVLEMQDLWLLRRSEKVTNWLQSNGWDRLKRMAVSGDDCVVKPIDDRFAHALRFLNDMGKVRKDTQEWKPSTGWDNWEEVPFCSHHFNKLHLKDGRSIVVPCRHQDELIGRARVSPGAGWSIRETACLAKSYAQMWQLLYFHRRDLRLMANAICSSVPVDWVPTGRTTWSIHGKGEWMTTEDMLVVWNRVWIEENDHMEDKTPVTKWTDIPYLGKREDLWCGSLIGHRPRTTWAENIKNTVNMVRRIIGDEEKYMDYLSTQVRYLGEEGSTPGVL
# ZIKV [10] = experiment: Lethal ZIKV challenge in AG6 mice; assay type: in vivo
# Procedure, shortened: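 AG6 mice aged 4–5 weeks (13–15 g, n = 6/group) were infected with 3.3 × 10^6 PFU ZIKV via footpad. Dosed intragastrically at 1, 5 or 10 mg/kg (DMSO stock in 0.5% carboxymethyl cellulose) or vehicle for 14 days. Survival and body weight tracked to 14 dpi. Retro-orbital blood at 1, 3, 7 dpi: vRNA copies by qRT-PCR against a standard curve. Brain/liver vRNA by RT-qPCR; H&E histology. One-way ANOVA with Dunnett's test.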
# ZIKV [11] = details: ref Adcock et al., 2017; cited from earlier work
# [12] = 1 μM added at 6 hpi, after 24 h of viral infection, western blot intensity
compound,measurement,setting,value
O[C@H]1[C@H]2c3cc4c(cc3CN3CCC(=C[C@@H]1O)[C@H]23)OCO4 [Lycorine],CC50 at 48 h,Cytotoxicity measurement [1],21000 nM
same,CC50 at 48 h,Cytotoxicity measurement [2],4290 nM
same,CC50 at 48 h,Cytotoxicity measurement [3],4400 nM
same,SI (selectivity index),ZIKV [4]; A549 cells,19.5
same,SI (selectivity index),ZIKV [4]; Huh7 cells,20
same,SI (selectivity index),ZIKV [4]; Vero cells,54
same,EC50,ZIKV [4]; A549,220 nM
same,EC50,ZIKV [4]; Huh-7,220 nM
same,EC50,ZIKV [4]; Vero,390 nM
same,Inhibition of plaque formation,ZIKV [5]; 0.5 μM,partially
same,Inhibition of plaque formation,ZIKV [5]; 5 μM,completely
same,ZIKV protein (western blotting),ZIKV [6]; 0.01 to 10 μM,dose-dependent reduction in the ZIKV protein
same,ZIKV envelope biosynthesis (immunofluorescence),ZIKV [6]; 48 hpi,significantly reduced
same,"vRNA and viral progeny particle load, time-of-addition",ZIKV [7],strongest ability to decrease the vRNA and viral progeny particle load
same,vRNA synthesis,"ZIKV [8]; 1 μM added at 6 hpi, Vero cells, monitored up to 24 hpi",fully abrogated vRNA synthesis
same,NS5 protein reduction,ZIKV [8]; [12],89%
same,Virus E protein reduction,ZIKV [8]; [12],52%
same,Viral E and NS5 protein reduction,ZIKV [8]; 1 μM added at 24 hpi,no significant difference
same,vRNA,"ZIKV [8]; 1 μM added at 24 hpi, monitored for additional 12 h",no effect on vRNA
same,inhibition at 1 µM,ZIKV [9]; read-out: Inhibition of negative-sense vRNA synthesis,~95%
same,inhibition at 1 µM,ZIKV [9]; read-out: Inhibition of positive-sense vRNA synthesis,~93%
same,RdRp activity,ZIKV NS5 RdRp,directly inhibited RdRp activity in a dose-dependent manner
same,Brain histopathology (H&E),ZIKV [10]; 1 mg/kg,brain tissue lesions were similar to those in the ZIKV group
same,Liver histopathology (H&E),ZIKV [10]; 1 mg/kg,inflammatory response of the cells was obvious
same,Reduction of vRNA of brain tissue,ZIKV [10]; 1 mg/kg,not significant difference
same,Reduction of vRNA of liver,ZIKV [10]; 1 mg/kg,not significant difference
same,Survival rate,"ZIKV [10]; 1 mg/kg intragastric, 14 days",33%
same,Brain histopathology (H&E),ZIKV [10]; 5 mg/kg,significantly reduced the ZIKV-induced inflammatory response
same,Reduction of vRNA of brain tissue,ZIKV [10]; 5 mg/kg,about one order of magnitude
same,Reduction of vRNA of liver,ZIKV [10]; 5 mg/kg,"about one and half order of magnitude, respectively"
same,Survival rate,"ZIKV [10]; 5 mg/kg intragastric, 14 days",66%
same,Brain histopathology (H&E),ZIKV [10]; 10 mg/kg,significantly reduced the ZIKV-induced inflammatory response
same,Reduction of vRNA of brain tissue,ZIKV [10]; 10 mg/kg,about three orders of magnitude
same,Survival (protection against ZIKV infection-induced death),"ZIKV [10]; 10 mg/kg intragastric, 14 days, ZIKV group 100% mortality",83%
same,Liver histopathology (H&E),"ZIKV [10]; 10 mg/kg, compared to 5 mg/kg group",significantly reduced liver damage
same,vRNA levels in blood versus ZIKV group,"ZIKV [10]; 1, 3 and 7 dpi",one order of magnitude lower
same,Body weight changes,"ZIKV [10]; weight loss from 5 dpi, 0 to 14 dpi",recovered until 9 or 10 dpi
"Cc1c(-c2ccc(-c3ccccc3F)cc2)nc2ccc(F)cc2c1C(=O)O [Brequinar, reference compound]",CC50 at 48 h,Cytotoxicity measurement [1],> 50000 nM
same,CC50 at 48 h,Cytotoxicity measurement [2],> 50000 nM
same,CC50 at 48 h,Cytotoxicity measurement [3],> 50000 nM
same,SI (selectivity index),ZIKV [4]; A549 cells,>1086
same,SI (selectivity index),ZIKV [4]; Huh7 cells,>8333
same,SI (selectivity index),ZIKV [4]; Vero cells,>2272
same,EC50,ZIKV [4]; A549,46 nM
same,EC50,ZIKV [4]; Huh-7,6 nM
same,EC50,ZIKV [4]; Vero,22 nM
same,EC50,ZIKV [11],80 nM
